Screening data (PubChem BioAssay)
Most compounds without a hit are left out; they make up all but 2.4% or so of the library.
SIAE inh: blocks human sialic acid acetylesterase; Q9HAT2; SIAE FP-Rh probe binding, fluorescence polarization; inhibition, % at 9.66 µM; 370,000 tested, 0.69% active; AID 1053197;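 active means inhibition above a cutoff: mean of compounds within the control limits plus 3 SD of those, cut at about 17% in these data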;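 further: 0% = plate median of compound wells and 100% = probe without SIAE protein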
Target sequence (Q9HAT2 whole entry, looked up): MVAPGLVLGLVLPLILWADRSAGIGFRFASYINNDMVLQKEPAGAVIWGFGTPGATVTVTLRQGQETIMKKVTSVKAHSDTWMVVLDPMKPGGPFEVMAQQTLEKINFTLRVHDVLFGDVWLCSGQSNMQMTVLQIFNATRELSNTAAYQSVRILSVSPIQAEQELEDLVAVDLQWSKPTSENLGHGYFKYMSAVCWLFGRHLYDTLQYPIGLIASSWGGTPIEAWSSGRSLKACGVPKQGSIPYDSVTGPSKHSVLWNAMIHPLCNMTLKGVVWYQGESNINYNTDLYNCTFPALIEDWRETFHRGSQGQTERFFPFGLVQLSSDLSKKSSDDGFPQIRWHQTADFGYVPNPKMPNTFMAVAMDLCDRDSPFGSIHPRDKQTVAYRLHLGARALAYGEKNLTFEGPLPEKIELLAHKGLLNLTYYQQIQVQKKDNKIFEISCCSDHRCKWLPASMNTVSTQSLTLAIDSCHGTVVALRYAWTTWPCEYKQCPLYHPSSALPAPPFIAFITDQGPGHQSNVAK
TCR-CD3 inh: inhibitors of human TCR-CD3 interaction; 360,000 tested, 0.37% active; inhibition, % at 9.4 µM; AID 651800; TAMRA-labeled TCR probe fluorescence, biochemical; in the data active means inhibition above about 19%;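 further: recombinant mutant TCR 2C K166C tagged with TAMRA read by polarization; 0% = receptor in buffer alone and 100% = receptor with positive control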
PAD4 inh: PAD4 (human) enzyme inhibition | Q9UM07 | recombinant PAD4, RCA probe fluorescence polarization | inhibition, % at 6.36 µM | 330,000 tested, 0.41% active;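 active means percent inhibition above a cutoff equal to the mean of all tested compounds plus 3 SD, cut at about 15% in these data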;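 further: 0% = PAD4 with RCA probe and DMSO and 100% = probe without PAD4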
GSTO1 inh: counter-screen for RBBP9 inhibitors: inhibitors of human GSTO1; P78417; recombinant GSTO1, activity-based probe fluorescence polarization; 300,000 tested, 1.1% active; inhibition, % at 5.96 µM; AID 1974;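 active means inhibition above the campaign mean inhibition plus 3 SD, cut at about 35% in these data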;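 further: 0% = GSTO1-1 with DMSO and 100% = wells lacking GSTO1-1 enzyme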
Apaf1 inhib: inhibitors of human Apaf-1 apoptosome; O14727; reconstituted apoptosome caspase-3 activity, DEVD-Rh110 fluorescence; inhibition, % at 20 µM; 330,000 tested, 0.71% active; AID 489030; active means inhibition of at least 40% at 20 µM;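 further: plate controls were DMSO wells for no effect and DEVD-CHO caspase inhibitor wells for full effect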
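Material: biochemical Apaf-1 apoptosome reconstitution. Medium: Hepes buffer, pH 7.5. Also added: cytochrome c activation, bis-DEVD rhodamine 110 substrate. Timing: 30 min compound preincubation, 50 min activation, room temperature. Measured by: rhodamine 110 fluorescence at Ex 480/Em 540 nm.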
TDP2 inh: TDP2 (human) inhibition, absorbance primary screen | O95551 | recombinant TDP2, T5PNP hydrolysis, p-nitrophenol absorbance 415 nm | inhibition, % at 12.8 µM | 370,000 tested, 0.34% active | AID 720702;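 active means inhibition above the mean of all tested compounds plus 3 SD, set per campaign, cut at about 25% in these data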;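 further: 0% = DMSO with enzyme and 100% = buffer with substrate but no TDP2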
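System – recombinant human TDP2 · Quantity – TDP2 enzyme at 120 nM final · Doses – single concentration, 12.8 µM nominal, with 1% DMSO · Incubation – 2 h at 37 °C · Measured by – epi absorbance of p-nitrophenol freed from T5PNP by hydrolysis · Read-out – % inhibition relative to enzyme-containing and enzyme-free wells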
* marks the source's active call; other numbers are inactive results.

`COC(=O)c1ccccc1N/C=C1\CCc2c(c(C)nn2-c2ccccn2)C1=O` gave SIAE inh -3, TCR-CD3 inh 5, PAD4 inh 5, GSTO1 inh 23, Apaf1 inhib 69* and TDP2 inh 1.
Screening CC(c1ccco1)N(C(=O)c1ccccc1NS(=O)(=O)c1ccc(Cl)c([N+](=O)[O-])c1)c1ccccn1 (stereo not drawn) returned SIAE inh 8, TCR-CD3 inh 2, PAD4 inh -2, GSTO1 inh 54*, Apaf1 inhib 11 and TDP2 inh 9.
`N#CCn1c(CCl)nc2ccccc2c1=O` gave SIAE inh -6, TCR-CD3 inh 6, PAD4 inh -5, GSTO1 inh 48*, Apaf1 inhib -12 and TDP2 inh 0.
`O=C(CSc1nc2ccccc2c(=O)[nH]1)Nc1ccccc1N1CCOCC1` gave SIAE inh 3, TCR-CD3 inh 0, PAD4 inh 5, GSTO1 inh -6, Apaf1 inhib -2 and TDP2 inh -1.
Screening CCOC(=O)C1CCCN(c2ncnc3c2cnn3-c2ccc(Cl)cc2)C1 (stereo not drawn) returned SIAE inh 3, TCR-CD3 inh -7, PAD4 inh -2, GSTO1 inh 0, Apaf1 inhib 12 and TDP2 inh -4.
CCOC(=O)C(C(C)=O)c1nc(C)nc2c1nnn2Cc1ccccc1Cl (stereo not drawn) was read as SIAE inh 2, TCR-CD3 inh 3 and TDP2 inh -9.
`CC(C)Cc1nnc(NC(=O)CSc2nc(O)c(-c3ccccc3)c(=O)[nH]2)s1` gave SIAE inh 5, TCR-CD3 inh 2, PAD4 inh 8, GSTO1 inh 71*, Apaf1 inhib 13 and TDP2 inh 9.
O=C(CC(C(=O)N1CCc2ccccc21)n1ccnc1)NCC1CCCO1 (stereo not drawn) was read as SIAE inh -3, TCR-CD3 inh 1, PAD4 inh -3, GSTO1 inh -2, Apaf1 inhib -10 and TDP2 inh 0.
Cc1nc2scc(C)n2c(=O)c1S(=O)(=O)Nc1ccc(F)cc1 was read as SIAE inh -5, TCR-CD3 inh -2, PAD4 inh 1, GSTO1 inh 4, Apaf1 inhib 3 and TDP2 inh -6.
For O=C(CCc1nnc(-c2ccc(-c3ccccc3)cc2)o1)NCCc1ccccn1 the results were SIAE inh -1, TCR-CD3 inh 4, PAD4 inh -2, GSTO1 inh 4, Apaf1 inhib 3 and TDP2 inh -3.
Nc1ccc(N2CCCCCC2)cc1 was read as PAD4 inh 43*, GSTO1 inh 78* and Apaf1 inhib 93*.
Screening CC1=C(C#N)C(=O)N(C2CCS(=O)(=O)C2)C(=O)/C1=C\c1ccc(C)o1 (stereo not drawn) returned PAD4 inh -2, GSTO1 inh 36* and Apaf1 inhib 15.
`O=C(CC1C(=O)NC2CCCCC2N1C(=O)c1ccc([N+](=O)[O-])cc1)Nc1ccccc1` (stereo not drawn) gave SIAE inh 2, TCR-CD3 inh 0, PAD4 inh 6, GSTO1 inh -1, Apaf1 inhib 5 and TDP2 inh 2.
`O=C(Nc1cc(S(=O)(=O)N2CCOCC2)ccc1N1CCCC1)C1CC1` gave SIAE inh 6, TCR-CD3 inh 0, PAD4 inh 0, GSTO1 inh 11, Apaf1 inhib -17 and TDP2 inh 3.
`O=C(CSc1ccc(Cl)cc1)c1ccco1` gave PAD4 inh 0, GSTO1 inh 37* and Apaf1 inhib 5.
`CCCc1cc(=O)[nH]c(SCC(=O)Nc2c(C)cccc2C)n1` gave PAD4 inh -2, GSTO1 inh -2 and Apaf1 inhib -10.
Screening Cc1ccc(SCc2[nH]nc3c2C2(CCSCC2)C(C#N)=C(N)O3)cc1 returned SIAE inh 8, TCR-CD3 inh 0, PAD4 inh 0, GSTO1 inh 34, Apaf1 inhib 2 and TDP2 inh -4.
